Results published in ChEMBL document CHEMBL1255389, “Exploiting the drug-activating properties of a novel trypanosomal nitroreductase” (Antimicrob Agents Chemother, 2010).

Experiments:
[1] = Therapeutic index, ratio of IC50 against human THP1 cells to IC50 against Trypanosoma brucei; assay type: cell-based, THP-1; details: read-out: Ratio IC50
Outline: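 Index was calculated as THP-1 IC50 divided by T. brucei BSF IC50. THP-1 IC50 came from 6-day Alamar blue assays, and parasite IC50 from 3-day Alamar blue assays, both at 37°C.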

Trypanosoma brucei [2] = assay: Antiparasitic activity against Trypanosoma brucei BSF after 3 days by Alamar blue assay; assay type: functional, organism-based; details: 72 h
Outline: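 BSF trypomastigotes (MITat 427, clone 221a) were seeded at 1 × 10^3 ml−1 in modified Iscove's medium with tetracycline-free FCS, across a range of compound concentrations. Plates ran 3 days at 37°C, then Alamar blue was added for 16 h. Fluorescence was read at ex 530/em 585 nm and IC50 determined.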

THP-1 = assay: Cytotoxicity against human THP1 cells after 6 days by Alamar blue assay; assay type: cell-based; details: THP-1, 144 h
Outline: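 THP-1 cells were grown in RPMI 1640 with 10% tetracycline-free FCS and 20 mM HEPES. They were seeded at 1 × 10^4 ml−1 across a range of compound concentrations and incubated 6 days at 37°C, 5% CO2.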

Trypanosoma brucei [3] = assay: Antiparasitic activity against Trypanosoma brucei BSF overexpressing NTR gene after 3 days by Alamar blue assay; assay type: functional, organism-based; details: 72 h
Outline: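 Parasite lines were heterozygous NTR+/− (kept on 2 μg ml−1 puromycin) or TbNTR-overexpressing (kept on 2.5 μg ml−1 hygromycin plus 1 μg ml−1 phleomycin). Tetracycline at 1 μg ml−1 was added for induction where appropriate. Cells were seeded at 1 × 10^3 ml−1 and grown 3 days at 37°C, followed by Alamar blue for 16 h. Fluorescence IC50s were compared with control cells.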

Trypanosoma brucei [4] = test system: Trypanosoma brucei
Trypanosoma brucei [5] = test system: Trypanosoma brucei; remark: listed apart in the source
Trypanosoma brucei [6] = details: 100 uM

| SMILES | selectivity ratio [1] | IC50 (Trypanosoma brucei [2]) [µM] | IC50 (THP-1) [µM] | IC50 (Trypanosoma brucei [3]) [µM] | kcat/Km (Trypanosoma brucei [4]) [M⁻¹ s⁻¹] | Km (Trypanosoma brucei [5]) [µM] | Vmax (Trypanosoma brucei [6]) [nmol/min] |
| --- | --- | --- | --- | --- | --- | --- | --- |
| O=[N+]([O-])c1ccc([C@@H]2CCO[P@](=O)(N(CCCl)CCCl)N2)cc1 | 36 | 1.8 | 64.8 | – | – | – | – |
| NP(=O)(OCc1ccc([N+](=O)[O-])cc1)N(CCCl)CCCl (configuration not stated) | – | 3.4 | 66 | – | – | – | – |
| O=[N+]([O-])c1ccc([C@@H]2CCO[P@@](=O)(N(CCCl)CCCl)N2)cc1 | 36 | 1.8 | 64.8 | – | – | – | – |
| O=[N+]([O-])c1ccc([C@@H]2CCN[P@@](=O)(N(CCCl)CCCl)N2)cc1 | 36 | 1.8 | 64.8 | – | – | – | – |
| O=[N+]([O-])c1ccc([C@@H]2CCN[P@@](=O)(N(CCCl)CCCl)O2)cc1 | 36 | 1.8 | 64.8 | – | – | – | – |
| CC(OP(N)(=O)N(CCCl)CCCl)c1ccc([N+](=O)[O-])cc1 (configuration not stated) | 36 | 1.8 | 64.8 | – | – | – | – |
| Nc1nc(N)nc(Nc2ccc([As]3SCC(CO)S3)cc2)n1 (configuration not stated) [MELARSOPROL] | – | – | – | 4 | – | – | – |
| NP(=O)(OCc1ccc([N+](=O)[O-])cc1C(F)(F)F)N(CCCl)CCCl (configuration not stated) | – | 0.149 | 19 | – | – | – | – |
| CC(C)(C(=O)N[C@@H]1CCN[P@](=O)(N(CCCl)CCCl)O1)c1ccccc1[N+](=O)[O-] | 36 | 1.8 | 64.8 | – | – | – | – |
| NP(=O)(OCc1c(F)cc([N+](=O)[O-])cc1F)N(CCCl)CCCl (configuration not stated) | – | 0.007 | 6.9 | – | – | – | – |
| COc1cc([N+](=O)[O-])ccc1COP(N)(=O)N(CCCl)CCCl (configuration not stated) | 28 | 1.2 | 33.5 | – | – | – | – |
| NP(=O)(OCc1ccc([N+](=O)[O-])c(F)c1)N(CCCl)CCCl (configuration not stated) | 6 | 3.2 | 17.6 | – | – | – | – |
| COc1cc(COP(N)(=O)N(CCCl)CCCl)ccc1[N+](=O)[O-] (configuration not stated) | 36 | 1.8 | 64.8 | – | – | – | – |
| NP(=O)(OCc1ccccc1[N+](=O)[O-])N(CCCl)CCCl (configuration not stated) | 36 | 1.8 | 64.8 | – | – | – | – |
| O=[N+]([O-])c1ccc([C@@H]2CCN[P@](=O)(N(CCCl)CCCl)N2)cc1 | 36 | 1.8 | 64.8 | – | – | – | – |
| NP(=O)(OCc1ccc([N+](=O)[O-])cc1Cl)N(CCCl)CCCl (configuration not stated) | – | 0.008 | 10 | – | – | – | – |
| NP(=O)(OCc1cccc([N+](=O)[O-])c1)N(CCCl)CCCl (configuration not stated) | 36 | 1.8 | 64.8 | – | – | – | – |
| NP(=O)(OCc1ccc([N+](=O)[O-])cc1F)N(CCCl)CCCl (configuration not stated) | – | 0.268 | 20.3 | – | – | – | – |
| O=[N+]([O-])c1ccc([C@@H]2CCN[P@](=O)(N(CCCl)CCCl)O2)cc1 | 36 | 1.8 | 64.8 | – | – | – | – |
| CC(C)(C(=O)N[C@@H]1CCN[P@@](=O)(N(CCCl)CCCl)O1)c1ccccc1[N+](=O)[O-] | 36 | 1.8 | 64.8 | – | – | – | – |
| CC1CS(=O)(=O)CCN1/N=C/c1ccc([N+](=O)[O-])o1 (configuration not stated) [NIFURTIMOX] | 36 | 1.8 | 64.8 | – | 3.4 | 53.1 | 423 |
| Cc1cc(COP(N)(=O)N(CCCl)CCCl)ccc1[N+](=O)[O-] (configuration not stated) | 36 | 1.8 | 64.8 | – | – | – | – |
